Each structure is given as a SMILES string.

For data set [1], the target named is T1, ABCG2 (Homo sapiens, UniProt Q9UNQ0).
T1 sequence (Q9UNQ0 whole entry): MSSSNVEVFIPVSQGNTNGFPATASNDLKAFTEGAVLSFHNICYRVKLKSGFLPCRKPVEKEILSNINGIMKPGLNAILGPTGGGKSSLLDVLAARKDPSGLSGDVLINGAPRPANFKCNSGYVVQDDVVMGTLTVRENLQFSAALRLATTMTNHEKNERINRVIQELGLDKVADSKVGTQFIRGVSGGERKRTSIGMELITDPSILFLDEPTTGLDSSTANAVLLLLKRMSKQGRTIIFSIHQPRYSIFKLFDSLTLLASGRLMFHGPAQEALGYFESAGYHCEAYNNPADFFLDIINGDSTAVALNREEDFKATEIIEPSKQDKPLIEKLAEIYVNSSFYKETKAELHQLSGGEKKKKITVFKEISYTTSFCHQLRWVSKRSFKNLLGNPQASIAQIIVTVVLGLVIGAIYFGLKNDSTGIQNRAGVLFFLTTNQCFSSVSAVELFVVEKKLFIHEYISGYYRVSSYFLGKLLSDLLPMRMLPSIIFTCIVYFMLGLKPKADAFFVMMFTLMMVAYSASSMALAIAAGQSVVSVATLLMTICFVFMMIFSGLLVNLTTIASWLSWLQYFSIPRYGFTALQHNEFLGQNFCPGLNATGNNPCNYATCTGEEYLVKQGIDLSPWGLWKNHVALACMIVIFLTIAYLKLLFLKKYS
Put plainly: Activation of human ABCG2-mediated ATPase activity preincubated for 2 mins followed by ATP addition at 100 nM and measured after 20 mins by colorimetric assay relative to control. The settings on record: read-out: Activity. The gist of the method:
(§1)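 Total membrane vesicles from High-Five insect cells expressing human ABCG2 (hypotonic lysis, differential centrifugation), 10 μg protein/tube, in MES-Tris pH 6.8 buffer with KCl, MgCl2, NaN3, EGTA, ouabain, DTT. Compound in DMSO added ± sodium orthovanadate (0.3 mM), DMSO control. Preincubated 2 min at 37°C, then 5 mM ATP, 20 min. SDS stop, Pi measured colorimetrically. Three independent experiments in duplicate, mean ± SE.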

Data set [2] addresses T2, Broad substrate specificity ATP-binding cassette transporter ABCG2 (Homo sapiens, UniProt Q9UNQ0).
T2 sequence (Q9UNQ0 whole entry): T1 sequence (Q9UNQ0 whole entry)
Put plainly: Activation of human ABCG2-mediated ATPase activity preincubated for 2 mins followed by ATP addition and measured after 20 mins by colorimetric assay. The gist of the method:
as §1

Data set [3] addresses T1, ABCG2. Nature of the data set: Inhibition of human ABCG2 in human R5 cells assessed as inhibition of mitoxantrone efflux at 10 uM measured by flow cytometric analysis relative to control. It counts as cell-based. The following applies: probe mitoxantrone. Put shortly:
(§2)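 HEK293 cells transfected with full-length ABCG2 (R-5) or empty pcDNA vector, grown in MEM with 10% FBS and 2 mg/ml G418. Cells incubated in IMDM with 5% FBS, 5 μM mitoxantrone (final) ± compound, 37°C for 45 min. Washed in cold IMDM, resuspended in cold PBS with 1% BSA, read by flow cytometry.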
(Flow cytometry measures light scatter and fluorescence of single cells or particles in a stream.)

Data set [4] deals with T2, Broad substrate specificity ATP-binding cassette transporter ABCG2. Put plainly: Inhibition of human ABCG2 in human R5 cells assessed as inhibition of mitoxantrone efflux measured by flow cytometric analysis. Format: cell-based. Put shortly:
as §2

Another data set deals with T3, Adenosine receptor A3 (Mus musculus, UniProt Q61618).
T3 sequence (Q61618 whole entry): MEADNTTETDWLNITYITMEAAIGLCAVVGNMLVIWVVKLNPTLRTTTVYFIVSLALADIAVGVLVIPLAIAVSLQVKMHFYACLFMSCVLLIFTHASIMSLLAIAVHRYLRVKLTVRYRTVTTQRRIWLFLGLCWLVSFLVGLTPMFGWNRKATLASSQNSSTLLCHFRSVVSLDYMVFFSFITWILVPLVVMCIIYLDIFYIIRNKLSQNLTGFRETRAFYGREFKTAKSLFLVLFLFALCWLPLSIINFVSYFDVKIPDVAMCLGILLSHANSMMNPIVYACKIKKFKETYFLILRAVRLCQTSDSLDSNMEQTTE
Nature of the data set: Binding affinity towards mouse adenosine A3 receptor.

As a reminder, the EC50 is the concentration that produces a half-maximal response. The low end stands for greater potency, the high end for weaker potency. A word on the inhibition: it is the percentage by which the read-out fell short of the control. As usually defined, the IC50 is the midpoint of a concentration-inhibition curve. Broadly, the Ki is a dissociation constant, usually derived from enzyme kinetics or from competition with a known ligand. Higher therefore signals a looser hold on the target. Regarding `CCOC(=O)C12CC1[C@@H](n1ccc3c(NCCc4ccccc4)nc(C#Cc4ccccc4)nc31)[C@H](O)[C@@H]2O` (single isomer, unassigned), the activity at 20 min, 0.1 µM at ABCG2 [1] stood at 77.3%. In data set [2], this compound gave a 50% effective concentration (EC50) of 13.2 nM. The inhibition at 10 µM on ABCG2 [3] turned out to be 92.6%. Also, the IC50 in data set [4] was determined as 440 nM. The same compound registered a Ki at Adenosine receptor A3 of more than 10 µM.

Values taken from ChEMBL document CHEMBL5154735, “Interaction of A3 adenosine receptor ligands with the human multidrug transporter ABCG2” (Eur J Med Chem, 2022).
